Results as given in article PMC7497807 (Blood cancer discovery, 2020).
No end group written: not given here.

Target: T1, MBP-ENL (Homo sapiens, UniProt Q03111)
T1 sequence (Q03111 1-559): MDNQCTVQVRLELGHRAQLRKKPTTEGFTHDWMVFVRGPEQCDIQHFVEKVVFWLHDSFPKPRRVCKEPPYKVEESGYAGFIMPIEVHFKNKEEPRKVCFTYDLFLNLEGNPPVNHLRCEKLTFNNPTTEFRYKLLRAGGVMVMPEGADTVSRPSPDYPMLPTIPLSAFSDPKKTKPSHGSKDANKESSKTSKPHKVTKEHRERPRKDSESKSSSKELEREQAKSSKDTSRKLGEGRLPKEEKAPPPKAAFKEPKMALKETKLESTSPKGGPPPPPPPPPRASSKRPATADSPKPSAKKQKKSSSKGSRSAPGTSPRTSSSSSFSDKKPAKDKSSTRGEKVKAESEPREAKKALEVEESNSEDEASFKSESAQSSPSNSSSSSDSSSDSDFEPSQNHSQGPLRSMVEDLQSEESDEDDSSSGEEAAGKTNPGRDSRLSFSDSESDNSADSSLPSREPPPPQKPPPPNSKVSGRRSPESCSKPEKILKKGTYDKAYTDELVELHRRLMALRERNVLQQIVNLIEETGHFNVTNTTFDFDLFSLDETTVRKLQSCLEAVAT
Test: FA binding of fluorescein-labeled peptides to MBP-ENL
Conditions: fluorescence anisotropy, fluorescein-labeled peptide, MBP-ENL versus MBP-AF9
Procedure, shortened: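 Fluorescence anisotropy titrations of fluoresceinated peptides spanning the AF9-binding motif of each binding partner, run with MBP-ENL and, in parallel, MBP-AF9. A KD was obtained for each protein–peptide pair, and the fold change was taken as AF9 KD/ENL KD. Each measurement was run in three replicates, with error given as SEM.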

affinity for ENL compared with affinity for AF9 (in words): substantial enhancement in binding
Substance: FITC-CBX8: fluorescein-labeled CBX8 peptide (AQGGRPSLIARIPVARILGDPEEE; also: fluorescein-labeled, attachment not given here)
